# High-throughput results deposited in PubChem by SRMLSC.
# Rows were chosen to be rich in hits. Some 2.6% of all compounds tested hit in one or more screens of this group.
# Yeast lifespan up – yeast lifespan extension; S. cerevisiae growth with nicotinamide, OD615; deaD strain in restrictive glucose medium; inhibition of the nicotinamide effect, % at 10 µM; 130,000 tested, 0.68% active; AID 775;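 active = inhibition above a set limit, placed 3 SD over the median of all compounds, cut at about 26% in these data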;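 note: 0% = nicotinamide-treated wells and 100% = cells grown without nicotinamide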
#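 assay system = DeaD-strain S. cerevisiae | buffer or medium = restrictive glucose medium | reagent = 1.5 mM nicotinamide | compound = 10 µM single point, 0.25% DMSO | incubation = 48 h compound exposure at 30 °C, humidified | signal = OD615 measurement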
# RAM network inh – inhibitors of the yeast RAM network | S. cerevisiae dse1pr::URA3 reporter, 5-FOA growth OD615, 2 d; analog-sensitive cbk1-as2 kinase mutant strain | 190,000 tested, 1.8% active | inhibition, % at 50 µM;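 active = inhibition above a set limit, 3 SD over mean compound inhibition, cut at about 8.4% in these data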;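 note: 0% = DMSO-only wells with no growth and 100% = 10 µM 1-NA-PP1 full growth; inhibition rescues growth on 5-FOA so higher OD means more RAM inhibition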
# BB579 growth dn – chemicals that inhibit yeast BB579 growth in restrictive medium (lifespan-shortening candidates) | S. cerevisiae BB579 growth, OD615, 48 h | inhibition, % at 10 µM | 140,000 tested, 0.51% active;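 active = inhibition above a set limit, 3 SD over the mean compound inhibition, cut at about 44% in these data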
#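 Test system: S. cerevisiae DeaD strain BB579 yeast; Medium: restrictive CSMM-D medium; Compound: one dose, 10 µM compound with 0.25% DMSO; Incubation: 4 h cell preincubation, 48 h compound exposure, 30 °C humidified; Signal: OD at 615 nm; Benchmarks: amphotericin B at 10 µg/mL as positive control.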
# RAM efflux-def – restores 5-FOA growth of efflux-deficient yeast; shares compounds with RAM network inh; S. cerevisiae efflux-deficient reporter strain, 5-FOA growth OD615, 2 days; max inhibition, %; 1,200 tested, under 10 active; AID 1305; call rule not given here;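 note: plate controls were vehicle for no effect and reference inhibitor for full effect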
# The depositor's hits bear a star; / = no result given.
SMILES,Yeast lifespan up,RAM network inh,BB579 growth dn,RAM efflux-def
O=Cc1ccc(-c2ccccc2C(=O)O)o1,/,2,/,/
COc1cc(C(=O)O/N=C2/C=C(C)C(=O)C=C2C)cc(OC)c1OC,16,2,-35,/
O=C1C(=C2SCCCS2)CC/C1=C\c1ccc(F)cc1,2,8,-44,/
Cc1cccc(NC(=O)C2CCCN2C(=O)Oc2ccccc2)c1C (stereo not drawn),/,12*,-3,1
NNC(=O)c1ccc(CSc2cccc3cccnc23)cc1,/,0,/,/
O=C(Nc1nnc(CCS(=O)(=O)c2ccc3ccccc3c2)s1)c1cccs1,-2,3,-25,/
Oc1ccc2ccccc2c1C=NC12CN3CCN(CN(C3)C1)C2,27,0,-47,/
COc1ccc(NC(=O)CSc2nc3sc(C)c(C)c3c(=O)n2Cc2ccco2)cc1,-23,4,-33,/
C=CCN(CC=C)C(=S)NC(=O)/C=C/c1ccccc1,0,1,-29,/
COc1ccc(N(CC(=O)NCCSCc2ccco2)S(=O)(=O)c2ccc(C)cc2)cc1,/,15*,/,2
COc1ccc(/C=C/C2=NN(Cc3ccccc3)C(=O)CC2)cc1,/,5,/,/
COc1cccc(Oc2cn[nH]c2-c2ccc(O)cc2O)c1,-15,2,-60,/
COC(=O)c1ccc(CSc2nc(-c3ccco3)cc(C(F)(F)F)n2)o1,-16,18*,-36,2
Cc1ccc2[nH]c(=O)c(CNS(=O)(=O)c3ccccc3)c(-c3ccccc3)c2c1,-2,7,-29,/
CCC(CC)NC(=O)COc1ccc(OC)cc1C=O,/,3,/,/
CCOc1cc(S(=O)(=O)Nc2ccc(CC)cc2)ccc1Cl,11,14*,-69,1
COc1ccc2c(c1O)C(=O)c1ccccc1C2=O,/,2,/,/
COc1ccc(O)c(C(=O)CC(=O)c2ccccc2)c1,-30,2,-13,/
CC(=O)Oc1ccc(N2C(=O)C3C4C=CC(CC4)C3C2=O)cc1[N+](=O)[O-] (stereo not drawn),/,2,/,/
COc1ccc(-n2nc(C(=O)NCC(=O)NCc3ccco3)c3ccccc3c2=O)cc1,-1,2,-7,/
O=c1[nH]cc([N+](=O)[O-])cc1Br,1,1,-19,/
COc1ccc(C2CC(=O)C(C=NCCN3CCN(C(C)=O)CC3)=C(O)C2)cc1 (stereo not drawn),/,0,-34,/
CCCCN(CCCC)c1nc2ccccc2nc1C(C#N)C(=O)NCCCOC (stereo not drawn),1,15*,-38,5
O=C(COC(=O)c1cc(Cl)ccc1[N+](=O)[O-])NCc1ccc(Cl)cc1Cl,1,13*,-66,1
CCC(C)NC(=O)c1ccccc1NC(=O)c1ccc(CSc2ccccc2)cc1 (stereo not drawn),6,20*,-61,6
SMILES,Yeast lifespan up,RAM network inh,BB579 growth dn,RAM efflux-def
CCc1cc2c(=O)[nH]c(N3CCCC3)nc2s1,1,1,-31,/
CCCCCc1ccc(-c2nnc(N)s2)cc1,/,4,/,/
O=C(/C=C/c1cccc(Br)c1)N1CCN(c2cccc(C(F)(F)F)c2)CC1,4,16*,-33,3
CCC(C)NC(=O)C1CN(S(=O)(=O)c2ccccc2)CCN1S(=O)(=O)c1ccccc1 (stereo not drawn),-13,2,27,/
CCC(NS(=O)(=O)c1ccc(C)cc1)C(=O)O (stereo not drawn),-1,1,-35,/
O=C(CN1CCN(S(=O)(=O)c2ccc3ccccc3c2)CC1)Nc1ccc2c(c1)CCC2,5,2,-53,/
CS(=O)(=O)N(Cc1ccc(C(=O)NCCSCc2ccco2)cc1)c1ccccc1,22,12*,-67,2
Cc1sc2nc(SCC(=O)C(C)(C)C)n(Cc3ccco3)c(=O)c2c1C,-13,3,-49,/
CCOC(=O)c1c(NC(=O)CC2SC(N)=NC2=O)sc2c1CCCC2 (stereo not drawn),-12,3,-28,/
CCOC(=O)c1c(-c2ccc(OC)cc2)csc1NC(=O)CSc1ccccc1,-2,15*,-26,3
O=C(CN(Cc1ccccc1F)S(=O)(=O)c1ccc(Cl)cc1)NCCC1=CCCCC1,-16,12*,-47,1
COc1ccc(CCNC(=O)Cn2nnc(-c3ccccc3F)n2)cc1OC,-11,2,-20,/
CN=c1scc(C)n1/N=C/c1ccc(O)cc1,-14,4,-59,/
O=C(CCC1CCCN(C(=O)c2ccc3cc[nH]c3c2)C1)NCc1ccc(F)c(F)c1 (stereo not drawn),/,3,/,/
Cc1ccc(NC(=O)COC(=O)CC2CCCC2)cc1Cl,/,1,/,/
NC(=O)CSc1ncnc2c1oc1ccccc12,-8,3,31,/
O=C(c1cc([N+](=O)[O-])cc([N+](=O)[O-])c1)N1CCOCC1,-1,1,-24,/
Cc1ccccc1OCC(=O)OCC(=O)c1ccc(OCc2ccccc2)cc1,6,12*,-27,4
O=C1Nc2ccccc2/C1=N\N=C\C1=C(N2CCOCC2)C(=C\c2ccccc2)/CC1,-8,13*,-48,5
O=c1c(Cc2c(F)cccc2Cl)c(O)ccn1C1CC1,/,0,/,/
Cc1cccc(Nc2nnc(SCC3CCCCO3)s2)c1 (stereo not drawn),-5,14*,-11,2
Cc1cccc2nc(COc3ccc(Cl)c4cccnc34)cn12,/,2,/,/
CCC(C(=O)Nc1ccsc1C(=O)OC)c1ccccc1 (stereo not drawn),/,17*,/,3
Cc1cc(C)cc(C(=O)NCC(=O)OC(C)C(=O)N(C)c2ccccc2)c1 (stereo not drawn),/,0,/,/
COC(=O)CCC(=O)NC(=S)Nc1ccc(S(=O)(=O)N2CCCC2)cc1,/,-1,/,/
SMILES,Yeast lifespan up,RAM network inh,BB579 growth dn,RAM efflux-def
Cc1cc(C(=O)CSc2nnc(Cc3ccccc3)o2)c(C)n1Cc1ccc2c(c1)OCO2,-2,7,-68,/
COc1ccc(-c2nc3ccccc3c(=O)n2CCOc2cccc(C)c2C)cc1,2,16*,-20,5
COc1ccc(C(C)(C)C)cc1NC(=O)COC(=O)c1cc(SC)ccc1Cl,-3,13*,-24,4
O=C(c1cnc(-c2ccc(Cl)cc2)s1)c1ccc(Cl)cc1Cl,-5,15*,-40,3
CCOc1nc(-c2ccccc2)ccc1-c1noc(COc2ccccc2)n1,-17,17*,-35,5
COc1ccc(COc2cc(-c3cccc(OC)c3)nc3ccc(NC(=O)c4ccc(N(C)C)cc4)cc23)cc1,2,6,-29,/
CCOC(=O)c1sc(NC(=O)CSc2nnc(-c3ccc(OC)cc3)n2CCOC)nc1C,-3,12*,-39,2
Cc1cccc(OCCNC(=O)c2ccc(Oc3ccc(C(F)(F)F)cc3[N+](=O)[O-])cc2)c1,0,6,-38,/
O=C(C1=C[C@H](c2csc3ccccc23)C[C@H](OCCCCO)O1)N1CCN(Cc2ccccc2)CC1,/,4,/,/
COc1ccc(C2CC(c3ccccc3)=NN2c2ccc(/C=N/NC(=O)c3ccncc3)cc2)cc1 (stereo not drawn),-12,13*,-46,6
CC(=O)Oc1ccc(/C=N/NS(=O)(=O)c2ccccc2)cc1,/,2,/,/
CCOC(=O)c1ccccc1-c1csc(N)n1,/,1,/,/
